This note sets out measurements from ChEMBL document CHEMBL3046238, “Synthesis and biological activity evaluation of 1,2,3-thiadiazole derivatives as potential elicitors with highly systemic acquired resistance” (2009).

Active and inactive are the calls of the source. No cut-off for these calls is given here.

Holding throughout (format): functional
The subject of assay [1] is Cytospora mali. As to the kind of experiment: Antifungal activity against Valsa mali assessed as growth inhibition at 50 ug/mL measured after 2 days post dose. The settings on record: for inhibition of growth at 50 µg/mL: 48 h, read-out: GI.
Assay [2] concerns Fusarium fujikuroi. As to the kind of experiment: Antifungal activity against Fusarium fujikuroi assessed as growth inhibition at 50 ug/mL measured after 2 days post dose. To be noted: for inhibition of growth at 50 µg/mL: 48 h, read-out: GI.
Assay [3] deals with Mycosphaerella arachidis. The assay is described as follows: Antifungal activity against Mycosphaerella arachidis assessed as growth inhibition at 50 ug/mL measured after 2 days post dose. To be noted: for inhibition of growth at 50 µg/mL: 48 h, read-out: GI.
In assay [4] the test system is Sclerotinia sclerotiorum. As to the kind of experiment: Antifungal activity against Sclerotinia sclerotiorum assessed as growth inhibition at 50 ug/mL measured after 2 days post dose. To be noted: 48 h, read-out: GI.
Assay [5] deals with Alternaria solani. As to the kind of experiment: Antifungal activity against Alternaria solani assessed as growth inhibition at 50 ug/mL measured after 2 days post dose. To be noted: 48 h, read-out: GI.
Assay [6] deals with Ceratobasidium cereale. The assay is described as follows: Antifungal activity against Ceratobasidium cereale assessed as growth inhibition at 50 ug/mL measured after 2 days post dose. The settings on record: for inhibition of growth at 50 µg/mL: 48 h, read-out: GI.
Assay [7] deals with Ustilaginoidea virens. The assay is described as follows: Antifungal activity against Villosiclava virens assessed as growth inhibition at 50 ug/mL measured after 2 days post dose. To be noted: for inhibition of growth at 50 µg/mL: 48 h, read-out: GI.
For assay [8], the system named is Tobacco mosaic virus. The assay is described as follows: Induction of systemic acquired resistance against Tobacco mosaic virus (TMV) in tobacco plants exposed to 500 ug/mL compound through leaf spray followed by 7 days culture under green house conditions assessed as inhibition of viral growth in leaves infected with Tobacco mosaic virus (TMV) measured 72 hr post viral infection by half-leaf juice rubbing method. More on the design: scale not given: the % may be the effect or the level left. The method, boiled down: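 Tobacco plants received compound by leaf spray or by soil irrigation, with double-distilled water as CK. Newly grown leaves were then rub-inoculated with TMV (5.88×10-2 μg/mL), and plants were kept at 25 °C for 72 h. Lesions on inoculated leaves were counted. Inhibition = (CK−A)/CK×100 from mean lesion numbers versus control.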

The subject of assay [9] is Rhizoctonia solani. As to the kind of experiment: Antifungal activity against Rhizoctonia solani assessed as growth inhibition at 50 ug/mL measured after 2 days post dose. The settings on record: for inhibition of growth at 50 µg/mL: 48 h, read-out: GI.
Assay [10] concerns Colletotrichum gloeosporioides. As to the kind of experiment: Antifungal activity against Glomerella cingulata assessed as growth inhibition at 50 ug/mL measured after 2 days post dose. To be noted: for inhibition of growth at 50 µg/mL: 48 h, read-out: GI.
Assay [11] deals with Phytophthora infestans. The assay is described as follows: Antifungal activity against Phytophthora infestans assessed as growth inhibition at 50 ug/mL measured after 2 days post dose. To be noted: for inhibition of growth at 50 µg/mL: 48 h, read-out: GI. The method, boiled down: (§1)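 Compound stock at 500 μg/mL in DMF, diluted with sterile water in the dish and mixed into potato dextrose agar before setting. A 4 mm diameter fungal plug is placed on the plate and cultured at 24-26 °C. Colony diameter is measured after 2 days.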

In assay [12] the test system is Botrytis cinerea. The assay is described as follows: Antifungal activity against Botryotinia fuckeliana assessed as growth inhibition at 50 ug/mL measured after 2 days post dose. The settings on record: for inhibition of growth at 50 µg/mL: 48 h, read-out: GI.
Assay [13] has as its system Fusarium graminearum. The assay is described as follows: Antifungal activity against Fusarium graminearum assessed as growth inhibition at 50 ug/mL measured after 2 days post dose. To be noted: for inhibition of growth at 50 µg/mL: 48 h, read-out: GI. The method, boiled down:
as §1

Assay [14] has as its system Botryosphaeria berengeriana. As to the kind of experiment: Antifungal activity against Botryosphaeria berengeriana assessed as growth inhibition at 50 ug/mL measured after 2 days post dose. To be noted: for inhibition of growth at 50 µg/mL: 48 h, read-out: GI.
Assay [15] concerns Fusarium oxysporum. As to the kind of experiment: Antifungal activity against Fusarium oxysporum assessed as growth inhibition at 50 ug/mL measured after 2 days post dose. The settings on record: 48 h, read-out: GI.
Assay [16] relates to Fusarium oxysporum f. sp. vasinfectum. As to the kind of experiment: Antifungal activity against Fusarium oxysporum f. sp. vasinfectum assessed as growth inhibition at 50 ug/mL measured after 2 days post dose. To be noted: for inhibition of growth at 50 µg/mL: 48 h, read-out: GI.
Assay [17] concerns Alternaria mali. The assay is described as follows: Antifungal activity against Alternaria mali assessed as growth inhibition at 50 ug/mL measured after 2 days post dose. The settings on record: for inhibition of growth at 50 µg/mL: 48 h, read-out: GI.
Assay [18] has as its system Puccinia triticina. As to the kind of experiment: Antifungal activity against Puccinia triticina inoculated on 500 ug/mL compound pre-treated wheat plants with 3 to 5 leaves assessed as growth inhibition. The method, boiled down:
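Healthy wheat plants at the 3-5 leaf stage were sprayed with compound (500 μg/mL) and then inoculated with spores. Inhibition percentage was calculated against the corresponding spore stack.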

For `Cc1nnsc1-c1nnc(/C=C/c2ccccc2)o1`, the inhibition of growth at 50 µg/mL amounted to 20.3% in assay [1]; 21.1% in assay [2]; 27.3% in [3]; 0% in assay [4]; 31.6% in assay [5]; 0% in assay [6]. The inhibition of growth at 50 µg/mL in assay [7] is 0%; in assay [9] it was 0%; in [10], 13.8%; in assay [11], 20%; in assay [12] it was 0%; in assay [13], 36.8%. The inhibition of growth at 50 µg/mL in [14] stood at 46%; in assay [15], 36.3%; in assay [16], 23.7%; in assay [17], 0%. Moreover, the Activity in [8] was found to be 0%. Further, the “growth inhibition (GI)” value in assay [18] is recorded as 20%.

For `Cc1ccc(-c2nnc(-c3snnc3C)o2)cc1`, the “growth inhibition (GI)” value in assay [1], in assay [2], in assay [3], in assay [6], in [7] and in assay [10] was “inactive” in each case. Moreover, the “growth inhibition (GI)” value in assay [13], in assay [14], in [16] and in [17] was “inactive” in each case. For the same molecule, the inhibition of growth at 50 µg/mL in [4] came to 56%; in [5] it was 18.4%; in [9] it was 67.9%; in [11], 0%; in assay [12], 2.1%; in assay [15], 0%. The Activity in [8] is 0%. Further, the “growth inhibition (GI)” value in [18] is listed as 11%.

As to `Cc1cccc(-c2nnc(-c3snnc3C)o2)c1`, the inhibition of growth at 50 µg/mL in assay [1] was found to be 47.2%; in [2] it was 24.1%; in assay [3], 23.5%; in [4], 23.5%; in assay [5], 0%; in assay [6], 37.9%. For the same molecule, the inhibition of growth at 50 µg/mL worked out at 0% in assay [7]; 0% in assay [9]; 0% in [10]; 17.1% in assay [11]; 37.9% in [12]; 24.1% in assay [13]. Moreover, the inhibition of growth at 50 µg/mL came out at 47.2% in assay [14], 0% in assay [15], 0% in assay [16] and 41.4% in [17]. Moreover, the outcome in assay [8] was inactive. Also, the “growth inhibition (GI)” value in assay [18] is reported as 98%.

For the molecule `Cc1nn(-c2ccccc2)nc1-c1nnc(-c2snnc2C)o1`, the inhibition of growth at 50 µg/mL in [1] was determined as 22.2%; in assay [2], 0%; in [3] it was 17.6%; in assay [4], 23.5%; in [5], 17.6%; in [6], 37.9%. Further, the inhibition of growth at 50 µg/mL worked out at 0% in assay [7]; 0% in assay [9]; 0% in assay [10]; 41.4% in assay [12]; 31% in assay [13]; 44.4% in [14]. Besides, the values for the inhibition of growth at 50 µg/mL in [15], in assay [16] and in assay [17] were 0%, 0% and 31%, respectively. Further, the Activity in assay [8] was found to be 10%. The “growth inhibition (GI)” value in assay [11] was “inactive”. Moreover, the “growth inhibition (GI)” value in [18] turned out to be 0%.

As for `Cc1nnsc1-c1nnc(-c2ccco2)o1`, the “growth inhibition (GI)” value in [1], in [2], in [6], in assay [7], in [9] and in assay [12] was “inactive” in each case. The “growth inhibition (GI)” value in assay [16] and in [17] was “inactive” each time. In addition, the inhibition of growth at 50 µg/mL was 87.5% in assay [3]; 0% in [4]; 53.6% in assay [5]; 42.1% in [10]; 0% in [11]; 22.2% in [13]. Further, the figures for the inhibition of growth at 50 µg/mL in assay [14] and in assay [15] were 38.9% and 19.1%, respectively. Further, in assay [8], the Activity is listed as 0%. Besides, the “growth inhibition (GI)” value in assay [18] is 0%.

In the case of `CCCc1c(-c2nnc(-c3snnc3C)o2)cnn1-c1ccc(Cl)cc1`, the inhibition of growth at 50 µg/mL in [1] came to 19.4%; in [2], 31%; in assay [3], 41.2%; in assay [4], 23.5%; in [5], 17.6%; in assay [6], 31%. The inhibition of growth at 50 µg/mL in [7] amounted to 0%; in assay [9], 0%; in [10] it was 0%; in [12] it was 31%; in [13], 48.3%; in assay [14], 44.4%. Further, the values for the inhibition of growth at 50 µg/mL in assay [15], in assay [16] and in assay [17] were 0%, 0% and 27.6%, respectively. Also, the Activity in assay [8] was determined as 0%. In addition, the “growth inhibition (GI)” value in assay [11] was “inactive”. Also, the “growth inhibition (GI)” value in assay [18] is listed as 0%.

With `COc1cccc(-c2nnc(-c3snnc3C)o2)c1`, the inhibition of growth at 50 µg/mL in assay [1] is 41.2%; in [2], 17.2%; in assay [3], 17.6%; in assay [4] it was 23.5%; in [5], 11.7%; in assay [6], 13.8%. Besides, the inhibition of growth at 50 µg/mL was 0% in assay [7]; 0% in [9]; 0% in assay [10]; 20% in assay [11]; 13.8% in [12]; 31% in assay [13]. Also, the inhibition of growth at 50 µg/mL in assay [14] was 33.3%; in [15], 0%; in assay [16], 0%; in assay [17], 27.6%. Moreover, the Activity in assay [8] worked out at 0%. In addition, the “growth inhibition (GI)” value in assay [18] is listed as 39%.

In the case of `Cc1nnsc1-c1nnc(-c2ccc(=O)[nH]c2)o1`, the inhibition of growth at 50 µg/mL was determined as 47.2% in [1]; 17.6% in assay [2]; 0% in assay [3]; 53.6% in assay [4]; 31% in assay [5]; 13.8% in assay [6]. Further, the inhibition of growth at 50 µg/mL in assay [7] is 22.2%; in assay [9] it was 44.4%; in assay [10], 13.8%; in assay [11] it was 31%; in assay [12], 21.1%; in [13], 13.8%. In addition, the inhibition of growth at 50 µg/mL in assay [14] turned out to be 23.5%; in assay [15] it was 33.3%; in assay [16], 24.1%; in [17] it was 27.3%. Also, in assay [8], the result was inactive. In assay [18], the “growth inhibition (GI)” value is “inactive”.
